Laboratory results taken from ChEMBL document CHEMBL1806389, “Synthesis, in vitro and in vivo evaluation of fluorine-18 labelled FE-GW405833 as a PET tracer for type 2 cannabinoid receptor imaging” (Bioorg Med Chem, 2011).
Values joined by “and” are separate entries in the source; they are usually repeats but may differ in a detail not shown here. Identical values can stand only once. Active and inactive are the calls of the source. The calls are words filed in the database; no cut-off is given here.

Columns and labels:
Brain [1] = test: Biodistribution in Wistar rat brain after 60 mins; type: ADME, organism-based; conditions: in vivo, 1 h
Striatum [2] = test: In vivo binding affinity to human CB2 receptor D80N mutant expressed in Fisher rat right striatum at 37 MBq, iv after 60 mins by microPET study relative to left striatum; type: functional
Method in brief: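 Normal 8-week-old Fisher rat received stereotactic AAV2/7-eGFP-T2A-hCB2R(D80N) vector in the right striatum and a control eGFP vector in the left striatum. Scanned 34 days later under 3% isoflurane in 2.0 L/min oxygen. Dynamic microPET started immediately after IV injection of about 37 MBq tracer. Images spatially normalized to stereotactic space; striatal time-activity curves from predefined volumes of interest.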

Cannabinoid receptor 2 [3] = biological target: T1, Cannabinoid receptor 2 (Homo sapiens, UniProt P34972); test: Inverse agonist activity at human CB2 receptor expressed in CHO cells assessed as effect on [35S]-GTPgammaS binding after 1 hrs by beta counting relative to control; type: functional, cell-based; conditions: tested as the 18F-labelled form
Striatum [4] = test: In vivo binding affinity to human CB2 receptor D80N mutant expressed in Fisher rat […] at 37 MBq, iv after up to 60 mins by microPET study; type: functional, organism-based; conditions: 37 M, tested as the 18F-labelled form
Intestine [5] = test: Biodistribution in NMRI mouse intestine at 6 MBq/ml, iv after 2 mins by gamma counting; type: ADME, organism-based; conditions: in vivo
Method in brief: (§1)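 Tracer formulated in saline at about 6 MBq/ml (diluted HPLC-purified product); 100 µl given into a tail vein. Mice killed by decapitation at 2 or 60 min p.i.; organs, body parts and blood dissected, weighed and gamma-counted. Values as %ID (cpm in organ/total cpm recovered), %ID/g, or SUV. Total blood mass taken as 7% of body mass. Mean SD, n = 4 per time point.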

Blood [6] = test: Biodistribution in NMRI mouse blood at 6 MBq/ml, iv after 60 mins by gamma counting; type: ADME, organism-based; conditions: in vivo, 1 h; method in brief: as §1
Kidney [7] = test: Biodistribution in NMRI mouse kidney at 6 MBq/ml, iv after 60 mins by gamma counting; type: ADME, organism-based; conditions: in vivo, 1 h; method in brief: as §1
[8] = Metabolic stability in NMRI mouse plasma at 6 MBq/ml, iv after 2 mins by HPLC analysis; type: ADME, organism-based; conditions: read-out: Stability
Method in brief: (§2)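 Normal NMRI mice were given the tracer IV, and plasma and brain were sampled at 2, 10 or 30 min. The percentage of intact tracer was measured by reversed-phase HPLC with 0.05 M ammonium acetate pH 6.9/acetonitrile eluent, 30/70 for plasma and 40/60 for brain, at 1 ml/min.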

Stomach [9] = test: Biodistribution in NMRI mouse stomach at 6 MBq/ml, iv after 2 mins by gamma counting; type: ADME, organism-based; conditions: in vivo; method in brief: as §1
Kidney [10] = test: Biodistribution in NMRI mouse kidney at 6 MBq/ml, iv after 2 mins by gamma counting; type: ADME, organism-based; conditions: in vivo; method in brief: as §1
Brain [11] = test: Biodistribution in NMRI mouse brain at 6 MBq/ml, iv after 60 mins by gamma counting; type: ADME, organism-based; conditions: in vivo, 1 h; method in brief: as §1
Cannabinoid receptor 1 = Cannabinoid receptor 1 (Homo sapiens, UniProt P21554); test: Displacement of [3H]-SR141716A from human CB1 receptor expressed in CHO cells after 1 hrs by beta counting; type: cell-based
Blood [12] = test: Biodistribution in NMRI mouse blood at 6 MBq/ml, iv after 2 mins by gamma counting; type: ADME, organism-based; conditions: in vivo; method in brief: as §1
Stomach [13] = test: Biodistribution in NMRI mouse stomach at 6 MBq/ml, iv after 60 mins by gamma counting; type: ADME, organism-based; conditions: in vivo, 1 h; method in brief: as §1
[14] = Metabolic stability in NMRI mouse brain at 6 MBq/ml, iv after 2 mins by HPLC analysis; type: ADME, organism-based; conditions: read-out: Stability; method in brief: as §2
[15] = Biodistribution in NMRI mouse urine at 6 MBq/ml, iv after 60 mins by gamma counting; type: ADME, organism-based; conditions: in vivo, 1 h; method in brief: as §1
Pancreas [16] = test: Biodistribution in NMRI mouse pancreas at 6 MBq/ml, iv after 60 mins by gamma counting; type: ADME, organism-based; conditions: in vivo, 1 h; method in brief: as §1
[17] = Octanol-phosphate buffer partition coefficient, log D of the compound at pH 7.4; type: physicochemical
Method in brief: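 Radiolabelled tracer partitioned between 1-octanol and 0.025 M phosphate buffer pH 7.4; log D from distribution of radioactivity.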

Heart [18] = test: Biodistribution in NMRI mouse heart at 6 MBq/ml, iv after 2 mins by gamma counting; type: ADME, organism-based; conditions: in vivo; method in brief: as §1
[19] = Biodistribution in NMRI mouse urine at 6 MBq/ml, iv after 2 mins by gamma counting; type: ADME, organism-based; conditions: in vivo; method in brief: as §1
Lung [20] = test: Biodistribution in NMRI mouse lungs at 6 MBq/ml, iv after 2 mins by gamma counting; type: ADME, organism-based; conditions: in vivo; method in brief: as §1
Spleen [21] = test: Biodistribution in NMRI mouse spleen at 6 MBq/ml, iv after 2 mins by gamma counting; type: ADME, organism-based; conditions: in vivo; method in brief: as §1
[22] = Metabolic stability in NMRI mouse plasma at 6 MBq/ml, iv after 30 mins by HPLC analysis; type: ADME, organism-based; conditions: read-out: Stability; method in brief: as §2
[23] = Metabolic stability in NMRI mouse brain at 6 MBq/ml, iv after 30 mins by HPLC analysis; type: ADME, organism-based; conditions: read-out: Stability; method in brief: as §2
Intestine [24] = test: Biodistribution in NMRI mouse intestine at 6 MBq/ml, iv after 60 mins by gamma counting; type: ADME, organism-based; conditions: in vivo, 1 h; method in brief: as §1
Heart [25] = test: Biodistribution in NMRI mouse heart at 6 MBq/ml, iv after 60 mins by gamma counting; type: ADME, organism-based; conditions: in vivo, 1 h; method in brief: as §1
Spleen [26] = test: Biodistribution in NMRI mouse spleen at 6 MBq/ml, iv after 60 mins by gamma counting; type: ADME, organism-based; conditions: in vivo, 1 h; method in brief: as §1
[27] = Metabolic stability in NMRI mouse plasma at 6 MBq/ml, iv after 10 mins by HPLC analysis; type: ADME, organism-based; conditions: read-out: Stability; method in brief: as §2
[28] = Metabolic stability in NMRI mouse brain at 6 MBq/ml, iv after 10 mins by HPLC analysis; type: ADME, organism-based; conditions: read-out: Stability; method in brief: as §2
Liver [29] = test: Biodistribution in NMRI mouse liver at 6 MBq/ml, iv after 2 mins by gamma counting; type: ADME, organism-based; conditions: in vivo; method in brief: as §1
Brain [30] = test: Biodistribution in NMRI mouse brain at 6 MBq/ml, iv after 2 mins by gamma counting; type: ADME, organism-based; conditions: in vivo; method in brief: as §1
Cannabinoid receptor 2 [31] = biological target: T1, Cannabinoid receptor 2; test: Displacement of [3H]-CP55940 from human CB2 receptor expressed in CHO cells after 1 hrs by beta counting; type: cell-based
Pancreas [32] = test: Biodistribution in NMRI mouse pancreas at 6 MBq/ml, iv after 2 mins by gamma counting; type: ADME, organism-based; conditions: in vivo; method in brief: as §1
Lung [33] = test: Biodistribution in NMRI mouse lungs at 6 MBq/ml, iv after 60 mins by gamma counting; type: ADME, organism-based; conditions: in vivo, 1 h; method in brief: as §1
Cannabinoid receptor 2 [34] = biological target: T1, Cannabinoid receptor 2; test: Inverse agonist activity at human CB2 receptor expressed in CHO cells assessed as effect on [35S]-GTPgammaS binding after 1 hrs by beta counting; type: functional, cell-based
Liver [35] = test: Biodistribution in NMRI mouse liver at 6 MBq/ml, iv after 60 mins by gamma counting; type: ADME, organism-based; conditions: in vivo, 1 h; method in brief: as §1

T1 sequence (P34972 whole entry): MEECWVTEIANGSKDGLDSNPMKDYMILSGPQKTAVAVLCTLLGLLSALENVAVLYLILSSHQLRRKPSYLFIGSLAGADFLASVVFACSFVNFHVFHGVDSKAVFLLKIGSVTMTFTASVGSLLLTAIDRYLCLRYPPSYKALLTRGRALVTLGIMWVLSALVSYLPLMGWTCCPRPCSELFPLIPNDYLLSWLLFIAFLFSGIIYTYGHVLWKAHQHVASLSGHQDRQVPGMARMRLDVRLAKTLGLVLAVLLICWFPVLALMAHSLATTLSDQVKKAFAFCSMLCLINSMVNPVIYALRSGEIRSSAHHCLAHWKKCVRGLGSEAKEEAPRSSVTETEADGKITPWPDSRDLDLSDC
Chain of Cannabinoid receptor 1 (P21554 whole entry): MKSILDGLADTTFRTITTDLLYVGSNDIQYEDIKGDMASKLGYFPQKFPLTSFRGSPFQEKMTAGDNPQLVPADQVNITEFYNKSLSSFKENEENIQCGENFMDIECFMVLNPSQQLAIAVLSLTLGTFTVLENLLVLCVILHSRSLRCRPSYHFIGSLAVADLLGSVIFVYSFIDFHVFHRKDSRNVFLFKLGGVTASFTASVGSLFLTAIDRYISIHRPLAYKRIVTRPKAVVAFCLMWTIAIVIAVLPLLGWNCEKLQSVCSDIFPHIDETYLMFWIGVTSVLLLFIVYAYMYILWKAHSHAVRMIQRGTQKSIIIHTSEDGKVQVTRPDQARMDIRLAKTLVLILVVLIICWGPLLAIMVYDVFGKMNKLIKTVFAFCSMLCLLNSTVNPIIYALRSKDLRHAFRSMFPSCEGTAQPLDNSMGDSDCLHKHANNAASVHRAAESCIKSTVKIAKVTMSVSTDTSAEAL

## Cc1c(CCN2CCOCC2)c2cc(O[11CH3])ccc2n1C(=O)c1cccc(Cl)c1Cl
Brain [1]
  Drug uptake: 0.1 %ID
Striatum [2]
  Ratio: 1.6

## Cc1c(CCN2CCOCC2)c2cc(OCCF)ccc2n1C(=O)c1cccc(Cl)c1Cl
Cannabinoid receptor 2 [3]
  Emax: -82%
Striatum [4]
  Activity: Active

## Cc1c(CCN2CCOCC2)c2cc(OCC[18F])ccc2n1C(=O)c1cccc(Cl)c1Cl
Intestine [5]
  Drug uptake: 8.9 %ID
Blood [6]
  Drug uptake: 5 %ID and 2.1 % ID/g
  SUV: 0.7
Kidney [7]
  Drug uptake: 2.2 %ID and 3.4 % ID/g
  SUV: 1.2
[8]
  remaining at 2 min: 84%
Stomach [9]
  Drug uptake: 1.3 %ID
Kidney [10]
  Drug uptake: 9.8 %ID and 15.8 % ID/g
  SUV: 5.5
Brain [11]
  Drug uptake: 0.7 %ID and 1.6 % ID/g
  SUV: 0.6
Cannabinoid receptor 1
  Ki: 10000 nM
Blood [12]
  Drug uptake: 4.5 %ID and 1.9 % ID/g
  SUV: 0.6
Stomach [13]
  Drug uptake: 1.8 %ID
[14]
  remaining at 2 min: 95%
[15]
  Drug uptake: 1.4 %ID
Pancreas [16]
  SUV: 0.8
[17]
  logD: 2.8
Heart [18]
  SUV: 2.7
[19]
  Drug uptake: 0.1 %ID
Lung [20]
  SUV: 4.5
Spleen [21]
  SUV: 3.3
[22]
  remaining at 0.5 h: 12%
[23]
  remaining at 0.5 h: 48%
Intestine [24]
  Drug uptake: 35.7 %ID
Heart [25]
  SUV: 0.7
Spleen [26]
  SUV: 1.1
[27]
  remaining at 10 min: 52%
[28]
  remaining at 10 min: 79%
Liver [29]
  Drug uptake: 47.4 %ID and 26.3 % ID/g
  SUV: 9.1
Brain [30]
  Drug uptake: 1.3 %ID and 2.9 % ID/g
  SUV: 1
Cannabinoid receptor 2 [31]
  Ki: 27 nM
Pancreas [32]
  SUV: 1.2
Lung [33]
  SUV: 0.8
Cannabinoid receptor 2 [34]
  EC50: 17.9 nM
Liver [35]
  Drug uptake: 23.7 %ID and 11.4 % ID/g
  SUV: 4
